Experiments:
Mus musculus [1] = assay: Antagonist effect on estrogen activity assessed as inhibition of estrogen-stimulated uterine weight gain in ovariectomized mouse at 10 mg/kg, po; assay type: functional
Outline: (§1)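 Ovariectomized mice given 0.1 lg 17b-estradiol benzoate sc in peanut oil plus oral test compound in 5% gum arabic-water suspension, once daily for three consecutive days. Uteri weighed about 24 h after last dose. % inhibition = 100·(1−(T−C)/(E−C)), using uterine weight gain per body weight. C is vehicle. Mean ± SEM.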

Mus musculus [2] = assay: Antagonist effect on estrogen activity assessed as inhibition of estrogen-stimulated uterine weight gain in ovariectomized mouse at 3 mg/kg, po; assay type: functional; outline: as §1
[3] = target: T1, Estrogen receptor (Homo sapiens) (UniProt P03372); assay: Displacement of [3H]estradiol from recombinant ERalpha relative to estradiol
T1 sequence (whole entry): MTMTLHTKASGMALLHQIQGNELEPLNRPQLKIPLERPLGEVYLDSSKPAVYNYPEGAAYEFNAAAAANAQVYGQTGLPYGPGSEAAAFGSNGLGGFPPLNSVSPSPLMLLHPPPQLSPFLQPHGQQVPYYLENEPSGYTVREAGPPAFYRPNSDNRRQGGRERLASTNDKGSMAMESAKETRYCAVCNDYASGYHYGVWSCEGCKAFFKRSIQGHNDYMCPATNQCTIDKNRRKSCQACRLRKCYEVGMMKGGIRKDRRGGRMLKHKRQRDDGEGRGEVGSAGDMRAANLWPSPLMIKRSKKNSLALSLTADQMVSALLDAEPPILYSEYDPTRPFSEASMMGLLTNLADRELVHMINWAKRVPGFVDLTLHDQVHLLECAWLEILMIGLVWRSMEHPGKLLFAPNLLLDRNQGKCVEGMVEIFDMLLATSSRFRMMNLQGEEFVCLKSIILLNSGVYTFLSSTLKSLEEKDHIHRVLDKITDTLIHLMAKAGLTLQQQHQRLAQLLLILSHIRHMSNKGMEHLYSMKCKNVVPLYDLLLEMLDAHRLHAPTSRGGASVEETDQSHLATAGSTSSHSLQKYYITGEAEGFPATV
Outline: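 Competitive radiometric binding assay using human recombinant ERα, with [3H]estradiol displaced by the test compound. Result is expressed as relative binding affinity (%), with estradiol set to 100.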

Mus musculus [4] = assay: Antagonist effect on estrogen activity assessed as inhibition of estrogen-stimulated uterine weight gain in ovariectomized mouse at 1 mg/kg, po; assay type: functional; outline: as §1
Rattus norvegicus [5] = assay: (§2) AUC in Sprague-Dawley rat at 10 mg/kg, iv; assay type: ADME, organism-based, Plasma; design: dose 10 mg/kg, route intravenous; details: in vivo
Outline: (§3)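 Sprague–Dawley rats dosed as a solution in water/PEG200/EtOH (3:6:1), intravenously at 10 mg/kg or orally at 20 mg/kg. Plasma AUC of intact compound; total clearance also derived from iv data and bioavailability from po/iv AUC.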

Rattus norvegicus [6] = assay: (§4) AUC in Sprague-Dawley rat at 20 mg/kg, po; assay type: ADME, organism-based, Plasma; design: dose 20 mg/kg, route oral; details: in vivo; outline: as §3
[7] = AUC in CD1 mouse at 10 mg/kg, iv; assay type: ADME, organism-based; design: dose 10 mg/kg, route intravenous; details: plasma
Outline: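 CD-1 mice dosed intravenously at 10 mg/kg as a solution in water/PEG200/EtOH (3:6:1). Plasma AUC of intact compound.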

[8] = as §2; assay type: ADME, organism-based, Plasma; design: dose 10 mg/kg, route intravenous; details: Sprague-Dawley, plasma; outline: as §3
[9] = as §4; assay type: ADME, organism-based, Plasma; design: dose 20 mg/kg, route oral; details: Sprague-Dawley, plasma; outline: as §3
[10] = Bioavailability in cynomolgus monkey; assay type: ADME, organism-based, Macaca fascicularis; details: in vivo
Outline: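 Cynomolgus monkeys received 3 mg/kg by both the oral and intravenous routes, as a solution in water/PEG200/EtOH (4:8:3). Plasma AUC of the intact compound and of the interconverting 17-keto/17-hydroxy metabolite was measured.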

[11] = AUC in cynomolgus monkey at 3 mg/kg, po; assay type: ADME, organism-based, Macaca fascicularis; design: dose 3 mg/kg, route oral; details: plasma
Outline: (§5)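 Cynomolgus monkeys given 3 mg/kg intravenously or orally as a solution in water/PEG200/EtOH (4:8:3). Plasma AUC of intact compound; after oral dosing the 17-position metabolite was also quantified, and bioavailability was calculated from po versus iv AUC.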

[12] = AUC in cynomolgus monkey at 3 mg/kg, iv; assay type: ADME, organism-based, Macaca fascicularis; design: dose 3 mg/kg, route intravenous; details: plasma; outline: as §5
[13] = AUC in CD1 mouse at 30 mg/kg, po; assay type: ADME, organism-based; design: dose 30 mg/kg, route oral; details: plasma
Outline: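 CD-1 mice dosed orally at 30 mg/kg as a suspension in 5% gum arabic. Plasma AUC measured for intact compound and separately for its 17-position metabolite (17-keto/17-hydroxy interconversion product).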

Mus musculus [14] = assay: Agonist effect on estrogen activity assessed as stimulation of uterine weight gain in ovariectomized mouse at 17 mg/kg, sc relative to control; assay type: functional; details: route subcutaneous
Outline: (§6)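 Ovariectomized mice dosed sc once daily for three consecutive days with test compound in 10% EtOH-peanut oil. Uteri weighed about 24 h after last dose. Uterine weight gain per body weight expressed as % = 100·(T−C)/(E−C), E being the 17b-estradiol benzoate response and C vehicle. Mean ± SEM. Difference from vehicle tested by Student's t test (P < 0.05).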

[15] = Bioavailability in CD1 mouse; assay type: ADME, organism-based; details: in vivo
Outline: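 CD-1 mice were dosed orally at 30 mg/kg as a suspension in 5% gum arabic, and intravenously at 10 mg/kg as a solution in water/PEG200/EtOH (3:6:1). Plasma AUC of the intact compound was measured for each route. The 17-keto or 17-hydroxy metabolite was also monitored.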

[16] = Bioavailability in Sprague-Dawley rat; assay type: ADME, organism-based; details: in vivo
Outline: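 Sprague–Dawley rats were given the compound as a solution in water/PEG200/EtOH (3:6:1), 10 mg/kg iv and 20 mg/kg po. Plasma AUC was determined for each route.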

[17] = Total clearance in Sprague-Dawley rat at 10 mg/kg, iv; assay type: ADME, organism-based; design: dose 10 mg/kg, route intravenous; details: in vivo
Outline: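 Sprague–Dawley rats were given a single iv dose as a solution in water/PEG200/EtOH (3:6:1). Total clearance was derived alongside plasma AUC.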

Mus musculus [18] = assay: Agonist effect on estrogen activity assessed as stimulation of uterine weight gain in ovariectomized mouse at 50 mg/kg, sc relative to control; assay type: functional; details: route subcutaneous; outline: as §6

C[C@]12CC[C@@H]3c4ccc(O)cc4C[C@@H](CCCCCCCCC(CCCC(F)(F)C(F)(F)F)C(=O)O)[C@H]3[C@@H]1CC[C@@H]2O (stereo partly specified)
inhibition in vivo at 10 mg/kg (Mus musculus [1]): 87% | inhibition in vivo at 3 mg/kg (Mus musculus [2]): 67% | RBA [3]: 0.8% | inhibition in vivo at 1 mg/kg (Mus musculus [4]): 37%

C[C@]12CC[C@@H]3c4ccc(O)cc4C[C@@H](CCCCCCCCC[S+]([O-])CCCC(F)(F)C(F)(F)F)[C@H]3[C@@H]1CC[C@@H]2O (stereo partly specified) [FULVESTRANT]
inhibition in vivo at 10 mg/kg (Mus musculus [1]): 54% | AUC (Rattus norvegicus [5]): 5.3 µg·h/mL | AUC (Rattus norvegicus [6]): 1.7 µg·h/mL | inhibition in vivo at 3 mg/kg (Mus musculus [2]): 29% | inhibition in vivo at 1 mg/kg (Mus musculus [4]): 11%

C[C@]12CC[C@@H]3c4ccc(O)cc4C[C@@H](CCCCCCCCCC(CCC(F)(F)C(F)(F)C(F)(F)C(F)(F)F)C(=O)O)[C@H]3[C@@H]1CC[C@@H]2O (stereo partly specified)
inhibition in vivo at 10 mg/kg (Mus musculus [1]): 92% | inhibition in vivo at 3 mg/kg (Mus musculus [2]): 49% | RBA [3]: 0.7% | inhibition in vivo at 1 mg/kg (Mus musculus [4]): 27%

C[C@]12CC[C@@H]3c4ccc(O)cc4C[C@@H](CCCCCCCC[C@@H](CCCC(F)(F)C(F)(F)C(F)(F)C(F)(F)F)C(=O)O)[C@H]3[C@@H]1CC[C@@H]2O
inhibition in vivo at 10 mg/kg (Mus musculus [1]): 99% | AUC [7]: 244 µg·h/mL | AUC [8]: 146 µg·h/mL | AUC [9]: 98 µg·h/mL | bioavailability [10]: 0.48% | AUC [11]: 420 ng·h/mL | AUC [12]: 88000 ng·h/mL | AUC [13]: 274 µg·h/mL | Activity (Mus musculus [14]): 4% | bioavailability [15]: 37% | bioavailability [16]: 33% | inhibition in vivo at 3 mg/kg (Mus musculus [2]): 93% | RBA [3]: 1.1% | clearance [17]: 1.23 mL/min/kg | inhibition in vivo at 1 mg/kg (Mus musculus [4]): 59%

C[C@]12CC[C@@H]3c4ccc(O)cc4C[C@@H](CCCCCCCCCC(CCCC(F)(F)C(F)(F)C(F)(F)C(F)(F)F)C(=O)O)[C@H]3[C@@H]1CC[C@@H]2O (stereo partly specified)
inhibition in vivo at 10 mg/kg (Mus musculus [1]): 85% | inhibition in vivo at 3 mg/kg (Mus musculus [2]): 42% | RBA [3]: 0.7% | inhibition in vivo at 1 mg/kg (Mus musculus [4]): 27%

C[C@]1(c2ccc(O)cc2)CSc2cc(O)ccc2[C@H]1CCCCCCCCC(CCCC(F)(F)C(F)(F)F)C(=O)O (stereo partly specified)
inhibition in vivo at 10 mg/kg (Mus musculus [1]): 77% | AUC (Rattus norvegicus [5]): 228 µg·h/mL | AUC (Rattus norvegicus [6]): 209 µg·h/mL | inhibition in vivo at 3 mg/kg (Mus musculus [2]): 41% | inhibition in vivo at 1 mg/kg (Mus musculus [4]): 11%

C[C@]12CC[C@@H]3c4ccc(O)cc4C[C@@H](CCCCCCCCCC(CCCC(F)(F)C(F)(F)F)C(=O)O)[C@H]3[C@@H]1CC[C@@H]2O (stereo partly specified)
inhibition in vivo at 10 mg/kg (Mus musculus [1]): 80% | inhibition in vivo at 3 mg/kg (Mus musculus [2]): 30% | RBA [3]: 1.4% | inhibition in vivo at 1 mg/kg (Mus musculus [4]): 22%

C[C@]12CC[C@@H]3c4ccc(O)cc4C[C@@H](CCCCCCCCC(CCCC(F)(F)C(F)(F)C(F)(F)C(F)(F)F)C(=O)O)[C@H]3[C@@H]1CC[C@@H]2O (stereo partly specified)
inhibition in vivo at 10 mg/kg (Mus musculus [1]): 96% | AUC [8]: 207 µg·h/mL | AUC [9]: 144 µg·h/mL | Activity (Mus musculus [14]): 4% | bioavailability [16]: 35% | inhibition in vivo at 3 mg/kg (Mus musculus [2]): 87% | RBA [3]: 1.4% | clearance [17]: 0.817 mL/min/kg | inhibition in vivo at 1 mg/kg (Mus musculus [4]): 64%

C[C@]12CC[C@@H]3c4ccc(O)cc4C[C@@H](CCCCCCCC[C@@H](CCCC(F)(F)C(F)(F)C(F)(F)C(F)(F)F)C(=O)O)[C@H]3[C@@H]1CCC2=O
inhibition in vivo at 10 mg/kg (Mus musculus [1]): 96% | AUC [7]: 389 µg·h/mL | AUC [8]: 50 µg·h/mL | Activity (Mus musculus [18]): 1% | AUC [9]: 32 µg·h/mL | bioavailability [10]: 3.1% | AUC [11]: 2420 ng·h/mL | AUC [12]: 77000 ng·h/mL | AUC [13]: 468 µg·h/mL | bioavailability [15]: 40% | bioavailability [16]: 32% | inhibition in vivo at 3 mg/kg (Mus musculus [2]): 85% | RBA [3]: 1% | inhibition in vivo at 1 mg/kg (Mus musculus [4]): 54%

C[C@]12CC[C@@H]3c4ccc(O)cc4C[C@@H](CCCCCCCC[C@H](CCCC(F)(F)C(F)(F)C(F)(F)C(F)(F)F)C(=O)O)[C@H]3[C@@H]1CC[C@@H]2O
inhibition in vivo at 10 mg/kg (Mus musculus [1]): 103% | AUC [7]: 447 µg·h/mL | AUC [8]: 254 µg·h/mL | AUC [9]: 190 µg·h/mL | AUC [11]: 300 ng·h/mL | AUC [13]: 470 µg·h/mL | Activity (Mus musculus [14]): 3% | bioavailability [15]: 35% | bioavailability [16]: 37% | inhibition in vivo at 3 mg/kg (Mus musculus [2]): 88% | RBA [3]: 1% | clearance [17]: 0.65 mL/min/kg | inhibition in vivo at 1 mg/kg (Mus musculus [4]): 58%

C[C@]12CC[C@@H]3c4ccc(O)cc4C[C@@H](CCCCCCCCC(CCC(F)(F)C(F)(F)C(F)(F)C(F)(F)F)C(=O)O)[C@H]3[C@@H]1CC[C@@H]2O (stereo partly specified)
inhibition in vivo at 10 mg/kg (Mus musculus [1]): 98% | inhibition in vivo at 3 mg/kg (Mus musculus [2]): 80% | RBA [3]: 0.6% | inhibition in vivo at 1 mg/kg (Mus musculus [4]): 55%

From ChEMBL document CHEMBL1149495, “Newly discovered orally active pure antiestrogens” (Bioorg Med Chem Lett, 2006)
